Results from ChEMBL document CHEMBL4373711, “Development of 3,5-Dinitrophenyl-Containing 1,2,4-Triazoles and Their Trifluoromethyl Analogues as Highly Efficient Antitubercular Agents Inhibiting Decaprenylphosphoryl-β-d-ribofuranose 2'-Oxidase” (J Med Chem, 2019).
≈ marks a conversion by molar mass, not a printed value. Calls of active or inactive are those of the source. The calls are words filed in the database; no cut-off is given here.

Key:
Pseudomonas aeruginosa = assay: Antibacterial activity against Pseudomonas aeruginosa ATCC 27853 CCM 3955 at highest concentration measured after 24 to 48 hrs by alamar blue dye based broth microdilution assay; type: functional, organism-based
Mycobacterium avium [1] = assay: Antimycobacterial activity against Mycobacterium avium CNCTC My 330/88 after 21 days; type: functional; conditions: CNCTC My 330/88, 504 h
How it was run: (§1)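 M. avium was tested by microdilution in Šula's semisynthetic medium, with compounds dissolved in DMSO and serially diluted from 1000 down to 1. Inoculum was a 1.0 McFarland suspension diluted 10-5. Plates were incubated at 37 °C and read at 14 and 21 days. […] Isoniazid and rifampicin served as standards.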

Mycobacterium kansasii [2] = assay: Antimycobacterial activity against Mycobacterium kansasii CNCTC My 235/80 after 7 days; type: functional; conditions: CNCTC My 235/80, 168 h
How it was run: (§2)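 Microdilution in Šula's semisynthetic medium; compounds in DMSO at 32–0.03 µM. Inoculum from 1.0 McFarland suspension diluted 10-4. […] Isoniazid and rifampicin as reference drugs.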

Mycobacterium kansasii [3] = assay: Antimycobacterial activity against Mycobacterium kansasii 6509/96 after 14 days; type: functional; conditions: 6509/96, 336 h; how it was run: as §2
Aspergillus fumigatus = assay: Antifungal activity against Aspergillus fumigatus ATCC 204305 at highest concentration measured after 24 to 48 hrs by alamar blue dye based broth microdilution assay; type: functional, organism-based
Mycobacterium avium [4] = assay: Antimycobacterial activity against Mycobacterium avium CNCTC My 330/88 after 14 days; type: functional; conditions: CNCTC My 330/88, 336 h; how it was run: as §1
Escherichia coli = assay: Antibacterial activity against Escherichia coli ATCC 25922 CCM 3954 at highest concentration measured after 24 to 48 hrs by alamar blue dye based broth microdilution assay; type: functional, organism-based
HepG2 = assay: Cytotoxicity against human HepG2 cells assessed as reduction in cell viability after 48 hrs by CellTiter 96 aqueous one solution assay; type: cell-based; conditions: HepG2, 48 h
Candida parapsilosis = assay: Antifungal activity against Candida parapsilosis ATCC 22019 CCM 8260 at highest concentration measured after 24 to 48 hrs by alamar blue dye based broth microdilution assay; type: functional, organism-based
Mycobacterium kansasii [5] = assay: Antimycobacterial activity against Mycobacterium kansasii CNCTC My 235/80 after 14 days; type: functional; conditions: CNCTC My 235/80, 336 h; how it was run: as §2
Enterococcus faecalis = assay: Antibacterial activity against Enterococcus faecalis ATCC 29212 CCM 4224 at highest concentration measured after 24 to 48 hrs by alamar blue dye based broth microdilution assay; type: functional, organism-based
[6] = tested on: Trichophyton interdigitale; assay: Antifungal activity against Trichophyton interdigitale ATCC 9533 CCM 8377 at highest concentration measured after 72 to 120 hrs by alamar blue dye based broth microdilution assay; type: functional
Candida tropicalis = assay: Antifungal activity against Candida tropicalis ATCC 750 CCM 8264 at highest concentration measured after 24 to 48 hrs by alamar blue dye based broth microdilution assay; type: functional, organism-based
Candida albicans = assay: Antifungal activity against Candida albicans ATCC 24433 CCM 8320 at highest concentration measured after 24 to 48 hrs by alamar blue dye based broth microdilution assay; type: functional, organism-based
Mycobacterium kansasii [7] = assay: Antimycobacterial activity against Mycobacterium kansasii 6509/96 after 21 days; type: functional; conditions: 6509/96, 504 h; how it was run: as §2
Lichtheimia corymbifera = assay: Antifungal activity against Lichtheimia corymbifera CCM 8077 at highest concentration measured after 24 to 48 hrs by alamar blue dye based broth microdilution assay; type: functional, organism-based
Staphylococcus aureus [8] = assay: Antibacterial activity against Staphylococcus aureus subsp. aureus ATCC 29213 CCM 4223 at highest concentration measured after 24 to 48 hrs by alamar blue dye based broth microdilution assay; type: functional, organism-based
Mycobacterium kansasii [9] = assay: Antimycobacterial activity against Mycobacterium kansasii 6509/96 after 7 days; type: functional; conditions: 6509/96, 168 h; how it was run: as §2
A-431 = assay: Cytotoxicity against human A431 cells assessed as reduction in cell viability after 48 hrs by CellTiter 96 aqueous one solution assay; type: cell-based; conditions: A-431, 48 h
Mycobacterium kansasii [10] = assay: Antimycobacterial activity against Mycobacterium kansasii CNCTC My 235/80 after 21 days; type: functional; conditions: CNCTC My 235/80, 504 h; how it was run: as §2
[11] = tested on: Mycobacterium tuberculosis; assay: Antimycobacterial activity against Mycobacterium tuberculosis H37Rv CNCTC My 331/88 after 14 days; type: functional; conditions: H37Rv CNCTC My 331/88, 336 h
How it was run: (§3)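 M. tuberculosis strains (H37Rv and clinical MDR/XDR isolates) tested by microdilution in Šula's semisynthetic medium. Compounds were dissolved in DMSO and tested at 32 to 0.03 µM in twofold steps. Inoculum was a 1.0 McFarland suspension diluted 10-3. Plates were incubated at 37 °C and read at 14 and 21 days.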

Staphylococcus aureus [12] = assay: Antibacterial activity against methicillin-resistant Staphylococcus aureus subsp. aureus ATCC 43300 CCM 4750 at highest concentration measured after 24 to 48 hrs by alamar blue dye based broth microdilution assay; type: functional, organism-based
Klebsiella pneumoniae = assay: Antibacterial activity against Klebsiella pneumoniae at highest concentration measured after 24 to 48 hrs by alamar blue dye based broth microdilution assay; type: functional, organism-based
Aspergillus flavus = assay: Antifungal activity against Aspergillus flavus CCM 8363 at highest concentration measured after 24 to 48 hrs by alamar blue dye based broth microdilution assay; type: functional, organism-based
Serratia marcescens = assay: Antibacterial activity against Serratia marcescens at highest concentration measured after 24 to 48 hrs by alamar blue dye based broth microdilution assay; type: functional, organism-based
[13] = tested on: Staphylococcus epidermidis; assay: Antibacterial activity against Staphylococcus epidermidis at highest concentration measured after 24 to 48 hrs by alamar blue dye based broth microdilution assay; type: functional, organism-based
[14] = tested on: Mycobacterium tuberculosis; assay: Antimycobacterial activity against Mycobacterium tuberculosis H37Rv CNCTC My 331/88 after 21 days; type: functional; conditions: H37Rv CNCTC My 331/88, 504 h; how it was run: as §3
Pichia kudriavzevii = assay: Antifungal activity against Candida krusei ATCC 6258 CCM8271 at highest concentration measured after 24 to 48 hrs by alamar blue dye based broth microdilution assay; type: functional, organism-based
[15] = Cytotoxicity against human HepG2 cells assessed as cell viability at 30 uM after 48 hrs by CellTiter 96 aqueous one solution assay relative to control; type: cell-based; conditions: read-out: Activity
How it was run: (§4)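 HepG2 (DMEM, 10% FBS, 1 mM pyruvate) or A431 (DMEM, 10% FBS) seeded 10,000 cells/well, 24 h at 37 °C, 5% CO2, then 30 µM compound for 48 h. MTS reagent 60 min, absorbance 490 nm, background subtracted; 0.1% DMSO vehicle = 100%, 10% SDS = 0% viability.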

[16] = Cytotoxicity against human A431 cells assessed as cell viability at 30 uM after 48 hrs by CellTiter 96 aqueous one solution assay relative to control; type: cell-based, A-431; conditions: read-out: Activity; how it was run: as §4
[17] = tested on: Mycobacterium tuberculosis; assay: Antimycobacterial activity against XDR Mycobacterium tuberculosis Praha 131 after 14 days; type: functional; conditions: Praha 131, 336 h; how it was run: as §3

## COc1ccc(CSc2nnc(-c3cc([N+](=O)[O-])cc([N+](=O)[O-])c3)n2C)cc1
Pseudomonas aeruginosa
  Activity: inactive
Mycobacterium avium [1]
  MIC99: 16 µM (≈ 6.42 µg/mL)
Mycobacterium kansasii [2]
  MIC99: 1 µM (≈ 0.401 µg/mL)
Mycobacterium kansasii [3]
  MIC99: 2 µM (≈ 0.803 µg/mL)
Aspergillus fumigatus
  Activity: inactive
Mycobacterium avium [4]
  MIC99: 16 µM (≈ 6.42 µg/mL)
Escherichia coli
  Activity: inactive
HepG2
  IC50: > 30 µM
Candida parapsilosis
  Activity: inactive
Mycobacterium kansasii [5]
  MIC99: 2 µM (≈ 0.803 µg/mL)
Enterococcus faecalis
  Activity: inactive
[6]
  Activity: inactive
Candida tropicalis
  Activity: inactive
Candida albicans
  Activity: inactive
Mycobacterium kansasii [7]
  MIC99: 2 µM (≈ 0.803 µg/mL)
Lichtheimia corymbifera
  Activity: inactive
Staphylococcus aureus [8]
  Activity: inactive
Mycobacterium kansasii [9]
  MIC99: 2 µM (≈ 0.803 µg/mL)
A-431
  IC50: > 30 µM
Mycobacterium kansasii [10]
  MIC99: 4 µM (≈ 1.61 µg/mL)
[11]
  MIC99: 0.25 µM (≈ 0.1 µg/mL)
Staphylococcus aureus [12]
  Activity: inactive
Klebsiella pneumoniae
  Activity: inactive
Aspergillus flavus
  Activity: inactive
Serratia marcescens
  Activity: inactive
[13]
  Activity: inactive
[14]
  MIC99: 0.5 µM (≈ 0.201 µg/mL)
Pichia kudriavzevii
  Activity: inactive
[15]
  viability at 48 h, 30 µM: 107%
[16]
  viability at 48 h, 30 µM: 104%

## Cn1c(SCc2ccc(Br)cc2)nnc1-c1cc([N+](=O)[O-])cc([N+](=O)[O-])c1
Pseudomonas aeruginosa
  Activity: inactive
Mycobacterium avium [1]
  MIC99: 8 µM (≈ 3.6 µg/mL)
Mycobacterium kansasii [2]
  MIC99: 0.5 µM (≈ 0.225 µg/mL)
Mycobacterium kansasii [3]
  MIC99: 0.5 µM (≈ 0.225 µg/mL)
Aspergillus fumigatus
  Activity: inactive
Mycobacterium avium [4]
  MIC99: 8 µM (≈ 3.6 µg/mL)
Escherichia coli
  Activity: inactive
HepG2
  IC50: > 30 µM
Candida parapsilosis
  Activity: inactive
Mycobacterium kansasii [5]
  MIC99: 0.5 µM (≈ 0.225 µg/mL)
Enterococcus faecalis
  Activity: inactive
[6]
  Activity: inactive
Candida tropicalis
  Activity: inactive
Candida albicans
  Activity: inactive
Mycobacterium kansasii [7]
  MIC99: 1 µM (≈ 0.45 µg/mL)
Lichtheimia corymbifera
  Activity: inactive
Staphylococcus aureus [8]
  Activity: inactive
Mycobacterium kansasii [9]
  MIC99: 0.25 µM (≈ 0.113 µg/mL)
A-431
  IC50: > 30 µM
Mycobacterium kansasii [10]
  MIC99: 1 µM (≈ 0.45 µg/mL)
[11]
  MIC99: 0.25 µM (≈ 0.113 µg/mL)
Staphylococcus aureus [12]
  Activity: inactive
Klebsiella pneumoniae
  Activity: inactive
Aspergillus flavus
  Activity: inactive
Serratia marcescens
  Activity: inactive
[13]
  Activity: inactive
[14]
  MIC99: 0.5 µM (≈ 0.225 µg/mL)
Pichia kudriavzevii
  Activity: inactive
[15]
  viability at 48 h, 30 µM: 152%
[16]
  viability at 48 h, 30 µM: 137%

## CCCCCCn1c(SCc2ccccc2)nnc1-c1cc([N+](=O)[O-])cc([N+](=O)[O-])c1
Pseudomonas aeruginosa
  Activity: inactive
Mycobacterium avium [1]
  MIC99: 250 µM (≈ 110 µg/mL)
Mycobacterium kansasii [2]
  MIC99: 1 µM (≈ 0.442 µg/mL)
Mycobacterium kansasii [3]
  MIC99: 1 µM (≈ 0.442 µg/mL)
Aspergillus fumigatus
  Activity: inactive
Mycobacterium avium [4]
  MIC99: 250 µM (≈ 110 µg/mL)
Escherichia coli
  Activity: inactive
HepG2
  IC50: > 30 µM
Candida parapsilosis
  Activity: inactive
Mycobacterium kansasii [5]
  MIC99: 1 µM (≈ 0.442 µg/mL)
Enterococcus faecalis
  Activity: inactive
[6]
  Activity: inactive
Candida tropicalis
  Activity: inactive
Candida albicans
  Activity: inactive
Mycobacterium kansasii [7]
  MIC99: 1 µM (≈ 0.442 µg/mL)
Lichtheimia corymbifera
  Activity: inactive
Staphylococcus aureus [8]
  Activity: inactive
Mycobacterium kansasii [9]
  MIC99: 1 µM (≈ 0.442 µg/mL)
A-431
  IC50: > 30 µM
Mycobacterium kansasii [10]
  MIC99: 1 µM (≈ 0.442 µg/mL)
[11]
  MIC99: 1 µM (≈ 0.442 µg/mL)
Staphylococcus aureus [12]
  Activity: inactive
Klebsiella pneumoniae
  Activity: inactive
Aspergillus flavus
  Activity: inactive
Serratia marcescens
  Activity: inactive
[13]
  Activity: inactive
[14]
  MIC99: 1 µM (≈ 0.442 µg/mL)
Pichia kudriavzevii
  Activity: inactive
[15]
  viability at 48 h, 30 µM: 102%
[16]
  viability at 48 h, 30 µM: 98%

## CO[C@H]1/C=C/O[C@@]2(C)Oc3c(C)c(O)c4c(O)c(c(/C=N/N5CCN(C)CC5)c(O)c4c3C2=O)NC(=O)/C(C)=C\C=C\[C@H](C)[C@H](O)[C@@H](C)[C@@H](O)[C@@H](C)[C@H](OC(C)=O)[C@@H]1C [RIFAMPIN]
Mycobacterium avium [1]
  MIC99: 62 µM (≈ 51 µg/mL)
Mycobacterium kansasii [2]
  MIC99: 0.125 µM (≈ 0.103 µg/mL)
Mycobacterium kansasii [3]
  MIC99: 0.25 µM (≈ 0.206 µg/mL)
Mycobacterium avium [4]
  MIC99: 32 µM (≈ 26.3 µg/mL)
Mycobacterium kansasii [5]
  MIC99: 0.25 µM (≈ 0.206 µg/mL)
Mycobacterium kansasii [7]
  MIC99: 0.25 µM (≈ 0.206 µg/mL)
Mycobacterium kansasii [9]
  MIC99: 0.125 µM (≈ 0.103 µg/mL)
Mycobacterium kansasii [10]
  MIC99: 0.25 µM (≈ 0.206 µg/mL)
[11]
  MIC99: 0.25 µM (≈ 0.206 µg/mL)
[14]
  MIC99: 0.25 µM (≈ 0.206 µg/mL)
[17]
  MIC99: > 8 µM
